The results in this text go back to ChEMBL document CHEMBL1833810, “Synthesis and study of a series of 3-arylcoumarins as potent and selective monoamine oxidase B inhibitors” (J Med Chem, 2011).

The term inhibition denotes the share of the control response that was lost under treatment. Usually IC50 stands for the concentration needed to halve the response being measured.

For one data set, the target named is T1, Amine oxidase [flavin-containing] B (Homo sapiens, UniProt P27338).
T1 sequence (P27338 whole entry): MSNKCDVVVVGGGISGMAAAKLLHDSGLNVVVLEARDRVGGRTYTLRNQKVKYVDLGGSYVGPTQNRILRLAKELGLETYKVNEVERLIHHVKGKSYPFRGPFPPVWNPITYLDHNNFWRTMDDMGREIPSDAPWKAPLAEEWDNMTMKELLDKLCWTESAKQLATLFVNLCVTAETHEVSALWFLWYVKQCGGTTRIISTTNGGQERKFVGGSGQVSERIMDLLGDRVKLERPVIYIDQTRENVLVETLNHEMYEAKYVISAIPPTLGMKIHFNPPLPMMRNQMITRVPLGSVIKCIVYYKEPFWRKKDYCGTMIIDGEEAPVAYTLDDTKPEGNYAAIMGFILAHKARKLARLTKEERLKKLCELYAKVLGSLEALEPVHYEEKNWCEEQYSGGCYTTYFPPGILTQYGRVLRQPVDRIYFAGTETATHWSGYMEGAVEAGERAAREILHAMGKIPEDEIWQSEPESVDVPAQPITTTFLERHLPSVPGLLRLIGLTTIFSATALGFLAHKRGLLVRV
Kind of data set: Inhibition of human recombinant MAO-B expressed in insect BT1-TN-5B1-4 cells assessed as production of hydrogen peroxide from p-tyramine at 100 uM up to 15 mins by amplex red-based fluorometric assay. The settings on record: 0.25 h. In outline:
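hMAO-B was used as microsomes from BTI-TN-5B1-4 insect cells infected with recombinant baculovirus, at 7.5 μg protein. It was preincubated for 15 min at 37 °C with the test drug in sodium phosphate buffer, 0.05 M, pH 7.4. The reaction was then started with final 200 μM Amplex Red, 1 U/mL horseradish peroxidase and 1 mM p-tyramine. Resorufin fluorescence (545/590 nm) was followed at 37 °C for 15 min, minus the no-enzyme background and relative to vehicle controls. The top concentration was 100 μM.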
In the case of `COc1ccccc1-c1cc2cc(C)ccc2oc1=O`, the “inhibition (INH)” value is recorded as “Not Active”.

As to `COc1cc(-c2cc3cc(C)ccc3oc2=O)c(Br)c(OC)c1OC`, the “inhibition (INH)” value is reported as “Not Active”.

A further data set deals with T2, Amine oxidase [flavin-containing] A (Homo sapiens, UniProt P21397).
T2 sequence (P21397 whole entry): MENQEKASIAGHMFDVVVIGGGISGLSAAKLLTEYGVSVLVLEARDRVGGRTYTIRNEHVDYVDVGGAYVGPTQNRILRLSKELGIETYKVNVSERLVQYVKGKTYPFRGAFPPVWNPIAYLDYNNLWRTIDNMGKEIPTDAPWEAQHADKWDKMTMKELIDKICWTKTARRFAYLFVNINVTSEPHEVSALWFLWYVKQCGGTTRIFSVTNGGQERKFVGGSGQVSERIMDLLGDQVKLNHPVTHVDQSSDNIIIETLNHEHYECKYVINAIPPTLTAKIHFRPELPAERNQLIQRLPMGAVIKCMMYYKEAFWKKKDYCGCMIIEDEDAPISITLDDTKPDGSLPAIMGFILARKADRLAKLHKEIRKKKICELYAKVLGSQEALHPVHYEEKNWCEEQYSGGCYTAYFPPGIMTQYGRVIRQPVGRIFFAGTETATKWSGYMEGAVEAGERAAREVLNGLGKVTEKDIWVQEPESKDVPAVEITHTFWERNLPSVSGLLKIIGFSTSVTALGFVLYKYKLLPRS
Kind of data set: Inhibition of human recombinant MAO-A expressed in insect BT1-TN-5B1-4 cells assessed as production of hydrogen peroxide from p-tyramine at 100 uM up to 15 mins by amplex red-based fluorometric assay. The settings on record: 0.25 h. In short, it runs like this:
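Recombinant hMAO-A came from microsomes of baculovirus-infected BTI-TN-5B1-4 insect cells, at 1.1 μg protein. It was preincubated with the test drug in 0.05 M sodium phosphate, pH 7.4, for 15 min at 37 °C. The reaction was started with 200 μM Amplex Red, 1 U/mL HRP and 1 mM p-tyramine (final). H2O2-derived resorufin fluorescence (ex 545, em 590 nm) was read over 15 min. Enzyme-free background was subtracted against vehicle controls. 100 μM was the highest concentration tested.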
As to `Cc1cccc(-c2cc3cc(C)ccc3oc2=O)c1`, the inhibition at 100 µM is 40%.

Take `CC(=O)COc1cccc(-c2cc3cc(C)ccc3oc2=O)c1`: the inhibition at 100 µM was 40%.

The data set is the same for the next values; noted with them: 0.25 h, 100 µM.
For the molecule `COc1cc(OC)cc(-c2cc3cc(C)ccc3oc2=O)c1`, the “inhibition (INH)” value is reported as “Not Active”.

`COc1cc(OC)c(Br)c(-c2cc3cc(C)ccc3oc2=O)c1`: the “inhibition (INH)” value was “Not Active”.

With `COc1ccccc1-c1cc2cc(C)ccc2oc1=O`, the “inhibition (INH)” value is “Not Active”.

Turning to `COc1ccc2oc(=O)c(-c3cccc(C)c3)cc2c1`, the “inhibition (INH)” value is listed as “Not Active”.

In the case of `COc1cc(-c2cc3cc(C)ccc3oc2=O)ccc1Br`, the “inhibition (INH)” value is given as “Not Active”.

Consider `COc1ccc(-c2cc3cc(C)ccc3oc2=O)cc1`, for which the “inhibition (INH)” value is “Not Active”.

For `CC(=O)COc1ccc2oc(=O)c(-c3ccc(C)cc3)cc2c1`, the “inhibition (INH)” value is given as “Not Active”.

In the case of `Cc1ccc(-c2cc3cc(OC4CCCC4)ccc3oc2=O)cc1`, the “inhibition (INH)” value was “Not Active”.

Turning to `Cc1ccc(-c2cc3cc(C)ccc3oc2=O)cc1`, the “inhibition (INH)” value is “Not Active”.

As for `Cc1ccc2oc(=O)c(-c3ccccc3)cc2c1`, the “inhibition (INH)” value is “Not Active”.

`COc1cc(-c2cc3cc(C)ccc3oc2=O)c(Br)c(OC)c1OC`: the “inhibition (INH)” value is “Not Active”.

Take `COc1ccc(-c2cc3cc(C)ccc3oc2=O)cc1Br`: the “inhibition (INH)” value was “Not Active”.

For `COc1cccc(-c2cc3cc(C)ccc3oc2=O)c1`, the “inhibition (INH)” value is “Not Active”.

Turning to `COc1cc(-c2cc3cc(C)ccc3oc2=O)cc(OC)c1OC`, the “inhibition (INH)” value was “Not Active”.

As for `Cc1ccc2oc(=O)c(-c3ccc(O)cc3)cc2c1`, the “inhibition (INH)” value is listed as “Not Active”.

`COc1ccc2oc(=O)c(-c3ccc(C)cc3)cc2c1`: the “inhibition (INH)” value is “Not Active”.

The species entered for a further data set is Homo sapiens. Kind of data set: Selectivity index, ratio of IC50 for human recombinant MAO-A to IC50 for human recombinant MAO-B.
Conditions: not given; call rule not given here
For `COc1cc(OC)cc(-c2cc3cc(C)ccc3oc2=O)c1`, the Ratio IC50 is greater than 11100.

As to `COc1cc(OC)c(Br)c(-c2cc3cc(C)ccc3oc2=O)c1`, the Ratio IC50 is greater than 1.9.

Turning to `Cc1cccc(-c2cc3cc(C)ccc3oc2=O)c1`, the Ratio IC50 is greater than 6670.

Consider `COc1ccc2oc(=O)c(-c3cccc(C)c3)cc2c1`, for which the Ratio IC50 was greater than 5880.

Regarding `COc1cc(-c2cc3cc(C)ccc3oc2=O)ccc1Br`, the Ratio IC50 is greater than 31200.

For the molecule `COc1ccc(-c2cc3cc(C)ccc3oc2=O)cc1`, the Ratio IC50 was greater than 7660.

Take `CC(=O)COc1ccc2oc(=O)c(-c3ccc(C)cc3)cc2c1`: the Ratio IC50 was greater than 18.

`Cc1ccc(-c2cc3cc(OC4CCCC4)ccc3oc2=O)cc1`: the Ratio IC50 was greater than 6.9.

As to `Cc1ccc2oc(=O)c(-c3ccccc3)cc2c1`, the Ratio IC50 is greater than 352.

With `Cc1ccc2oc(=O)c(-c3cccc(O)c3)cc2c1`, the Ratio IC50 worked out at 54.

Take `COc1ccc(-c2cc3cc(C)ccc3oc2=O)cc1Br`: the Ratio IC50 was greater than 136000.

With `COc1cccc(-c2cc3cc(C)ccc3oc2=O)c1`, the Ratio IC50 was greater than 125000.

As for `COc1ccc(-c2cc3cc(C)ccc3oc2=O)cc1OC`, the Ratio IC50 amounted to 9210.

Consider `Cc1ccc2oc(=O)c(-c3ccccc3O)cc2c1`, for which the Ratio IC50 was 180.

With `CC(=O)COc1cccc(-c2cc3cc(C)ccc3oc2=O)c1`, the Ratio IC50 is greater than 555.

`COc1cc(-c2cc3cc(C)ccc3oc2=O)cc(OC)c1OC`: the Ratio IC50 was greater than 623.

Turning to `Cc1ccc(-c2cc3cc(O)ccc3oc2=O)cc1`, the Ratio IC50 came to 372.

`COc1ccc2oc(=O)c(-c3ccc(C)cc3)cc2c1`: the Ratio IC50 was greater than 6790.

The target in another data set is T1, Amine oxidase [flavin-containing] B. Briefly: Inhibition of human recombinant MAO-B expressed in insect BT1-TN-5B1-4 cells assessed as production of hydrogen peroxide from p-tyramine up to 15 mins by amplex red-based fluorometric assay.
Conditions: not given
In kind it is cell-based.
Consider `COc1cc(OC)c(Br)c(-c2cc3cc(C)ccc3oc2=O)c1`, for which the IC50 came out at 54000 nM.

For the molecule `Cc1cccc(-c2cc3cc(C)ccc3oc2=O)c1`, the IC50 worked out at 15 nM.

As for `COc1ccc2oc(=O)c(-c3cccc(C)c3)cc2c1`, the IC50 is 17.1 nM.

As for `COc1cc(-c2cc3cc(C)ccc3oc2=O)ccc1Br`, the IC50 worked out at 3.25 nM.

With `CC(=O)COc1ccc2oc(=O)c(-c3ccc(C)cc3)cc2c1`, the IC50 came to 5520 nM.

For `Cc1ccc(-c2cc3cc(OC4CCCC4)ccc3oc2=O)cc1`, the IC50 is 14500 nM.

For the molecule `Cc1ccc2oc(=O)c(-c3cccc(O)c3)cc2c1`, the IC50 was determined as 650 nM.

On to `COc1ccc(-c2cc3cc(C)ccc3oc2=O)cc1Br`, for which the IC50 was found to be 0.74 nM.

Regarding `COc1ccc(-c2cc3cc(C)ccc3oc2=O)cc1OC`, the IC50 was 2.73 nM.

In the case of `Cc1ccc2oc(=O)c(-c3ccccc3O)cc2c1`, the IC50 came to 120 nM.

For `CC(=O)COc1cccc(-c2cc3cc(C)ccc3oc2=O)c1`, the IC50 was 180 nM.

`Cc1ccc(-c2cc3cc(O)ccc3oc2=O)cc1`: the IC50 was determined as 67.1 nM.

Consider `COc1ccc2oc(=O)c(-c3ccc(C)cc3)cc2c1`, for which the half-maximal inhibitory concentration (IC50) stood at 1.52 nM.

The next data set concerns the target T2, Amine oxidase [flavin-containing] A. Briefly: Inhibition of human recombinant MAO-A expressed in insect BT1-TN-5B1-4 cells assessed as production of hydrogen peroxide from p-tyramine up to 15 mins by amplex red-based fluorometric assay.
Conditions: not given
As for `Cc1ccc2oc(=O)c(-c3cccc(O)c3)cc2c1`, the IC50 worked out at 35000 nM.

Take `COc1ccc(-c2cc3cc(C)ccc3oc2=O)cc1OC`: the IC50 was 25100 nM.

In the case of `Cc1ccc2oc(=O)c(-c3ccccc3O)cc2c1`, the IC50 is 21600 nM.

For `Cc1ccc(-c2cc3cc(O)ccc3oc2=O)cc1`, the IC50 was determined as 24900 nM.
